Publication PMC8256004 (ChemMedChem, 2020)

What was measured:
KPC-Kpn = assay: Micro-broth dilution MIC of cefepime in combination with inhibitor, KPC-Kpn; format: cell-based, Klebsiella pneumoniae; details: for MIC of cefepime (FEP) in combination with compound, KPC-Kpn: compound at constant 10 μg/mL, FEP 0.12 to 128 μg/mL
Outline: (§1)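 CLSI broth microdilution. Cultures grown overnight in Mueller-Hinton broth, then diluted to a McFarland standard (OD600 0.224). Cefepime serially diluted from 128 to 0.12 μg/mL, with boronic acid test compound held constant at 10 μg/mL. Incubated overnight at 37 °C and MIC read the next day.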

K. pneum blaKPC-2 = format: cell-based, Klebsiella pneumoniae; details: compound at constant 10 μg/mL; FEP 0.12 to 128 μg/mL
Outline: as §1

KPC-2 β-lactamase = KPC-2 β-lactamase (Klebsiella pneumoniae, UniProt Q9F663); assay: Competition kinetics of KPC-2 inhibition with nitrocefin as substrate; format: biochemical
KPC-2 β-lactamase, sequence (Q9F663 25-293, looked up): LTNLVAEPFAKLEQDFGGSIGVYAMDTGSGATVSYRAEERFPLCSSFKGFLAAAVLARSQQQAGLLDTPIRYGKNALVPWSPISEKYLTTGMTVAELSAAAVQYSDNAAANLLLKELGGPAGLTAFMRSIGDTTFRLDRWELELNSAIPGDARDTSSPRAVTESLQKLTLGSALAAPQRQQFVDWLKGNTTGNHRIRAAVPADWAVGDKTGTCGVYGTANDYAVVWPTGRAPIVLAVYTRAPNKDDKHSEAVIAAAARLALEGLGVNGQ

SMILES	MIC (KPC-Kpn; Klebsiella pneumoniae, read-out: MIC of cefepime (FEP) alone, KPC-Kpn) [µg/mL]	MIC of cefepime (FEP) in combination with compound, K. pneum blaKPC-2 (K. pneum blaKPC-2) [µg/mL]	MIC of cefepime (FEP) in combination with compound, KPC-Kpn (KPC-Kpn) [µg/mL]	Ki (KPC-2 β-lactamase) [µM]
CO/N=C(\C(=O)N[C@@H]1C(=O)N2C(C(=O)[O-])=C(C[N+]3(C)CCCC3)CS[C@H]12)c1csc(N)n1 [FEP, cefepime]	32			
NC(=O)[C@@H]1CC[C@@H]2CN1C(=O)N2OS(=O)(=O)O [avibactam]		< 0.12	< 0.12	
O=C(O)C[C@@H]1CC[C@H](NC(=O)Cc2cccs2)B(O)O1 [vaborbactam]		1	0.5	0.02 ± 0.003
